TRPC4 agonist: TRPC4 (mouse) channel activation. Q9QUQ5. HEK293 TRPC4beta/mu-opioid, Fluo4 calcium fluorescence; hits give high values. B-score at 10 µM. actives 0.49% (n = 310,000);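 active = B-score above 5 SD of library B-scores, and initial fluorescence ratio not above library mean plus 5 SD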;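 note: positive B-score marks a calcium rise read as TRPC4 activation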
Target sequence (Q9QUQ5 whole entry, looked up): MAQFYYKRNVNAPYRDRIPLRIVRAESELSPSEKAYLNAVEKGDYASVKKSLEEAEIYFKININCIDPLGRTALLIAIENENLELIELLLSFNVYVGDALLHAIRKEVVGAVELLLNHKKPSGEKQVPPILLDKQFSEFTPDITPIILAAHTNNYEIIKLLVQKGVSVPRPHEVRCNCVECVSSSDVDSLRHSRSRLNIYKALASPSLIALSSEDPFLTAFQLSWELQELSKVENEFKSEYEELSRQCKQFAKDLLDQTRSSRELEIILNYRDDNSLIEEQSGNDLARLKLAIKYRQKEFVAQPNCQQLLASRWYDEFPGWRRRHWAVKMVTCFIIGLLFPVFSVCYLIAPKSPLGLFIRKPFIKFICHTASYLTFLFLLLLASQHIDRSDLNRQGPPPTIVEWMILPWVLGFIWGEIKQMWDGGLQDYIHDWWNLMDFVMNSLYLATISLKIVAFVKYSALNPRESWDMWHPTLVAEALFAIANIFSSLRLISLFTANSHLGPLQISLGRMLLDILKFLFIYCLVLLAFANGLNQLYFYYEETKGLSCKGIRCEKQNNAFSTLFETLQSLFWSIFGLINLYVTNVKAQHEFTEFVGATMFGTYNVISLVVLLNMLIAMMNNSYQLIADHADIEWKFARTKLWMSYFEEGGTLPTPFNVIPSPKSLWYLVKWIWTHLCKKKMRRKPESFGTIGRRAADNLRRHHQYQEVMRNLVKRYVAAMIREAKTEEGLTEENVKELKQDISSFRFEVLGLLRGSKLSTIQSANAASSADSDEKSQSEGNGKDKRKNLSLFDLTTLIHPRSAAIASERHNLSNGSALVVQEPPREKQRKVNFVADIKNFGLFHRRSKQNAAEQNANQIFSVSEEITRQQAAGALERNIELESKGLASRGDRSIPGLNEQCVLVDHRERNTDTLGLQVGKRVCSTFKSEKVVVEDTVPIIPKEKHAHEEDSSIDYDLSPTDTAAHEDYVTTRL
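system = HEK293 cells stably co-expressing mouse TRPC4beta and mu-opioid receptor | schedule = Fluo4 dye loading 45 min at room temperature, 110 s recording | measure = B-scored integrated calcium fluorescence ratio | signal = Fluo4 calcium-sensitive dye fluorescence, kinetic, 1 Hz baseline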
TRPC6 activator: activates the mouse TRPC6 cation channel; actives 0.13% (n = 310,000); HEK293-TRPC6 membrane potential dye fluorescence; hits give high values; AID 2550; B-score at 10 µM;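 active = B-score of the integrated fluorescence ratio above library mean plus 3 SD, and starting fluorescence ratio within library mean plus 5 SD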;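 note: higher score means more depolarization so channel activation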
TRPC4 block: blocks the mouse TRPC4 cation channel; Q9QUQ5; HEK293 TRPC4beta/mu-opioid, DAMGO-evoked Fluo4 calcium flux; hits give low values; B-score at 10 µM; actives 0.39% (n = 300,000); AID 2247;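 active = B-score over 3 SD under the library average, no early fluorescence shift, positive overall ratio signal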
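Assay system: TRPC4beta/mu-opioid receptor HEK293 cell line; compound dosing: single concentration per test compound; detection: Fluo4 Ca2+ flux fluorescence; evaluation: per-well B score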
TRPC6 inhibitor: blocks the mouse TRPC6 cation channel. Q61143. HEK293-TRPC6, membrane potential dye, ACh-evoked depolarization; hits give low values. B-score at 10 µM. actives 1.1% (n = 310,000). AID 2553;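 active = B-score under library mean minus 3 SD, initial fluorescence not abnormally high, positive integrated signal ratio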;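 note: B-score derived from integrated fluorescence ratio over the kinetic read; more negative B-score means stronger inhibition of depolarization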
TRPC4 PAM: allosteric potentiators of mouse TRPC4 channel; HEK293 TRPC4beta/mu-opioid, DAMGO EC20, Fluo-4 Ca2+ flux; hits give high values; B-score at 10 µM; actives 0.42% (n = 310,000); AID 2227;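 active = B-score of calcium response area above 5 SD of library B-scores, with initial fluorescence ratio within 5 SD of library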;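 note: B-score of integrated fluorescence ratio over time as area under calcium response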
Numbers without * were called inactive. Only some compounds are listed: those with a hit (about 2.3% of all), similar ones and a draw of the others.

What do the screens show for `Cc1ccc(N(Cc2ccccc2)C(=O)c2cc(S(=O)(=O)N3CCOCC3)ccc2Cl)cc1`?
TRPC4 agonist: inactive; TRPC6 activator: inactive; TRPC4 block: inactive; TRPC6 inhibitor: inactive; TRPC4 PAM: 10*

How did COc1cccc(CNC(=O)CCC2CCCN(Cc3cc(Cl)ccc3O)C2)c1 (stereo not given) do in these assays?
TRPC4 agonist: inactive; TRPC6 activator: inactive; TRPC4 block: -7*; TRPC6 inhibitor: inactive; TRPC4 PAM: inactive

How did Cc1ccc(-c2cc(=O)c3cc(Cl)ccc3[nH]2)cc1 do in these assays?
TRPC4 agonist: inactive; TRPC6 activator: inactive; TRPC4 block: inactive; TRPC6 inhibitor: inactive; TRPC4 PAM: inactive

Results for COc1cc(CN2CCN(CCCc3ccccc3)C(CCO)C2)cc(OC)c1O (stereo not given) ?
TRPC4 agonist: inactive; TRPC6 activator: inactive; TRPC4 block: inactive; TRPC6 inhibitor: inactive; TRPC4 PAM: inactive

How did COc1ccc(C(CNC(=O)C2CC(=O)N(Cc3ccc(C)cc3)C2)N(C)C)cc1 (stereo not given) do in these assays?
TRPC4 agonist: 66*; TRPC6 activator: inactive; TRPC4 block: inactive; TRPC6 inhibitor: inactive; TRPC4 PAM: inactive

What do the screens show for `O=S(=O)(Cc1ccccc1)Cc1cnc(Cl)s1`?
TRPC4 agonist: inactive; TRPC6 activator: inactive; TRPC4 block: inactive; TRPC6 inhibitor: inactive; TRPC4 PAM: inactive

What do the screens show for `CCCC1(c2ccccc2)NC(=O)N(CC(=O)c2[nH]c(C)c(C(=O)OCC)c2C)C1=O` (stereo not given)?
TRPC4 agonist: inactive; TRPC6 activator: inactive; TRPC4 block: inactive; TRPC6 inhibitor: inactive; TRPC4 PAM: 15*

Results for O=C(NCc1cccnc1)Nc1cccc(Cl)c1 ?
TRPC4 agonist: inactive; TRPC6 activator: inactive; TRPC4 block: inactive; TRPC6 inhibitor: inactive; TRPC4 PAM: inactive

Results for COc1ccc(C2C(C#N)=C(N)N(c3sc4c(c3C#N)CCCC4)C3=C2C(=O)CC(C)(C)C3)cc1OC (stereo not given) ?
TRPC4 agonist: inactive; TRPC6 activator: inactive; TRPC4 block: inactive; TRPC6 inhibitor: inactive; TRPC4 PAM: inactive

What do the screens show for `Cn1c(=NC(=O)CS(=O)(=O)c2ccccc2)sc2cc([N+](=O)[O-])ccc21`?
TRPC4 agonist: inactive; TRPC6 activator: inactive; TRPC4 block: inactive; TRPC6 inhibitor: inactive; TRPC4 PAM: inactive

What do the screens show for `CC1Oc2ccccc2C=C1/C=N/Nc1ccc(C(=O)O)cc1` (stereo not given)?
TRPC4 agonist: inactive; TRPC6 activator: inactive; TRPC4 block: -5*; TRPC6 inhibitor: inactive; TRPC4 PAM: inactive

Results for Cc1ccc(-n2c(SCC(N)=O)nnc2-c2cccnc2)c(C)c1 ?
TRPC4 agonist: inactive; TRPC6 activator: inactive; TRPC4 block: inactive; TRPC6 inhibitor: inactive; TRPC4 PAM: inactive

What do the screens show for `CCOC(=O)C1=C(CS(=O)(=O)c2ccccc2)NC(=O)NC1c1ccccc1OC` (stereo not given)?
TRPC4 agonist: inactive; TRPC6 activator: inactive; TRPC4 block: inactive; TRPC6 inhibitor: inactive; TRPC4 PAM: inactive

How did CC(=O)c1cc2c(cc1NS(=O)(=O)c1ccccc1Br)OCO2 do in these assays?
TRPC4 agonist: inactive; TRPC6 activator: inactive; TRPC4 block: inactive; TRPC6 inhibitor: inactive; TRPC4 PAM: inactive

Results for CCC(NS(=O)(=O)c1ccc(C)cc1)C(=O)N1CCOCCOCCOCCOCC1 (stereo not given) ?
TRPC4 agonist: inactive; TRPC6 activator: inactive; TRPC4 block: inactive; TRPC6 inhibitor: inactive; TRPC4 PAM: inactive

What do the screens show for `CCOC(=O)c1c(C)n(C)c2ccc(O)c(CN3CCN(C)CC3)c12`?
TRPC4 agonist: inactive; TRPC6 activator: inactive; TRPC4 block: inactive; TRPC6 inhibitor: inactive; TRPC4 PAM: inactive

What do the screens show for `CC(=O)c1ccc(N2CCN(C(=O)CCS(=O)(=O)c3ccc4c(c3)NC(=O)CS4)CC2)cc1`?
TRPC4 agonist: inactive; TRPC6 activator: inactive; TRPC4 block: inactive; TRPC6 inhibitor: inactive; TRPC4 PAM: 17*

Results for CC1CC(C)CN(CCCNC(=O)c2ccc3c(c2)NC(=O)CS3)C1 (stereo not given) ?
TRPC4 agonist: 69*; TRPC6 activator: inactive; TRPC4 block: inactive; TRPC6 inhibitor: inactive; TRPC4 PAM: inactive

What do the screens show for `Cc1ccc(CN2CCC(n3nccc3NC(=O)CCOc3ccccc3)CC2)cc1C`?
TRPC4 agonist: inactive; TRPC6 activator: inactive; TRPC4 block: -6*; TRPC6 inhibitor: inactive; TRPC4 PAM: inactive

Results for CC(Nc1nc(-c2ccccc2O)nc2ccccc12)c1ccccc1 (stereo not given) ?
TRPC4 agonist: inactive; TRPC6 activator: inactive; TRPC4 block: inactive; TRPC6 inhibitor: inactive; TRPC4 PAM: inactive

What do the screens show for `Cc1ccc(Nc2nc3ccccc3[nH]2)nc1`?
TRPC4 agonist: 108*; TRPC6 activator: inactive; TRPC4 block: inactive; TRPC6 inhibitor: inactive; TRPC4 PAM: inactive

Results for COc1ccc(C)cc1S(=O)(=O)Nc1ccc(F)c(Cl)c1 ?
TRPC4 agonist: inactive; TRPC6 activator: inactive; TRPC4 block: inactive; TRPC6 inhibitor: inactive; TRPC4 PAM: 10*

How did CC1(C(=O)O)CCC(C(=O)Nc2cccc(F)c2)C1(C)C (stereo not given) do in these assays?
TRPC4 agonist: inactive; TRPC6 activator: inactive; TRPC4 block: inactive; TRPC6 inhibitor: inactive; TRPC4 PAM: inactive

Results for CCCC(=O)Oc1ccc(C2NC(=O)c3ccccc3O2)cc1OC (stereo not given) ?
TRPC4 agonist: inactive; TRPC6 activator: inactive; TRPC4 block: inactive; TRPC6 inhibitor: inactive; TRPC4 PAM: inactive

Results for CCCc1nc2ccccc2n1Cc1ccccc1OC ?
TRPC4 agonist: inactive; TRPC6 activator: inactive; TRPC4 block: -7*; TRPC6 inhibitor: inactive; TRPC4 PAM: inactive

What do the screens show for `CC(=O)c1cccc(OCC(O)CNCCc2ccc(Cl)cc2)c1` (stereo not given)?
TRPC4 agonist: inactive; TRPC6 activator: inactive; TRPC4 block: inactive; TRPC6 inhibitor: inactive; TRPC4 PAM: 10*

Results for CCC(C)[C@H](Nc1nc(-c2ccccc2)nc2c1oc1ccccc12)C(=O)O (stereo not given in full) ?
TRPC4 agonist: inactive; TRPC6 activator: inactive; TRPC4 block: -6*; TRPC6 inhibitor: inactive; TRPC4 PAM: inactive

Results for CCn1cc(CN2CCC(n3nccc3NC(=O)Cc3ccccc3)CC2)cn1 ?
TRPC4 agonist: inactive; TRPC6 activator: inactive; TRPC4 block: inactive; TRPC6 inhibitor: inactive; TRPC4 PAM: inactive

What do the screens show for `O=C(COC(=O)c1ccccn1)Nc1nc(-c2ccccc2)cs1`?
TRPC4 agonist: inactive; TRPC6 activator: inactive; TRPC4 block: -6*; TRPC6 inhibitor: inactive; TRPC4 PAM: inactive

How did COc1ccc(OC2CCN(S(=O)(=O)c3ccccc3)CC2)cc1 do in these assays?
TRPC4 agonist: inactive; TRPC6 activator: inactive; TRPC4 block: inactive; TRPC6 inhibitor: inactive; TRPC4 PAM: 13*

Assay outcomes deposited in PubChem by Johns Hopkins Ion Channel Center.
